Laboratory results: ChEMBL document CHEMBL1139303, “One-pot synthesis of 5-phenylimino, 5-thieno or 5-oxo-1,2,3-dithiazoles and evaluation of their antimicrobial and antitumor activity” (2009)
In brackets after ≈: the same amount, converted by molar mass. Activity calls are given as the source filed them. The calls are words filed in the database; no cut-off is given here.

What was measured:
Nakaseomyces glabratus [1] = assay: Ratio of MFC to MIC against Candida glabrata DSM6425; format: functional
How it was run: (§1)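 Yeasts pre-grown on yeast extract peptone dextrose medium, 30 °C, 24 h. MIC and MFC by macro-dilution broth method; compounds in DMSO, max 2.13% solvent in cultures. Amphotericin B and fluconazole as references. MFC/MIC ratio computed; ≥4 taken as fungistatic. Triplicate.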

Candida tropicalis [2] = assay: Antifungal activity against Candida tropicalis DSM 1346 after 24 hrs by broth macrodilution method; format: functional; conditions: DSM 1346, 24 h; how it was run: as §1
Nakaseomyces glabratus [3] = assay: Antifungal activity against Candida glabrata DSM6425 after 24 hrs by broth macrodilution method; format: functional; conditions: DSM6425, 24 h; how it was run: as §1
Candida albicans [4] = assay: Antifungal activity against Candida albicans ATCC 10231 after 24 hrs by broth macrodilution method; format: functional; conditions: ATCC 10231, 24 h; how it was run: as §1
Candida tropicalis [5] = assay: Ratio of MFC to MIC against Candida tropicalis DSM 1346; format: functional; how it was run: as §1
Candida albicans [6] = assay: Ratio of MFC to MIC against Candida albicans ATCC 10231; format: functional
How it was run: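 C. albicans ATCC10231 was pre-grown on yeast extract peptone dextrose agar for 24 h at 30 °C. MIC and MFC were determined by broth macro-dilution, with compounds dissolved in DMSO at no more than 2.13% solvent in the liquid culture. Each endpoint was measured in triplicate, and the MFC was divided by the MIC to give the ratio.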

Staphylococcus aureus [7] = assay: Antibacterial activity against Staphylococcus aureus ATCC 25923 at 50 ug after 24 hrs by agar diffusion method; format: functional
How it was run: (§2)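 Bacteria pre-grown 24 h on nutritive agar (tryptone soy agar for E. faecalis, L. inocua) at 37 °C (30 °C for E. faecalis, L. inocua, B. cereus). Agar well diffusion with 50 µg compound in 80% DMSO; 80% DMSO alone as control. Inhibition zone diameter averaged from triplicate, scored 6-9, 9-12, >12 mm.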

Pichia kudriavzevii = assay: Antifungal activity against Issatchenkia orientalis DSM6128 at 50 ug after 24 hrs by agar diffusion method; format: functional, organism-based
How it was run: (§3)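 Yeasts grown on yeast extract peptone dextrose medium at 30 °C for 24 h, then agar well diffusion with 50 µg compound in 80% DMSO; 80% DMSO alone as control. Averaged inhibition zone diameter from triplicate, scored 6-9, 9-12 or >12 mm.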

MDA-MB-231 [8] = assay: Antiproliferative activity against human MDA-MB-231 cells after 72 hrs by MTT assay; format: functional; conditions: MDA-MB-231, 72 h
How it was run: (§4)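 5000 cells per well added to pre-equilibrated medium at 37 °C; compounds from 10^-3 M DMSO stocks, final 10^-5 M. After 72 h, MTT (5 g/L) for 4 h, formazan dissolved in DMSO, OD 550 nm. % growth inhibition vs 1% DMSO medium (0%) and 10% SDS lysis (100%); mean ± SEM, 24 measures, three independent experiments.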

Pseudomonas aeruginosa = assay: Antibacterial activity against Pseudomonas aeruginosa ATCC 27853 at 50 ug after 24 hrs by agar diffusion method; format: functional, organism-based; how it was run: as §2
MDA-MB-231 [9] = assay: Antiproliferative activity against human MDA-MB-231 cells at 10 uM after 72 hrs by MTT assay; format: functional; conditions: MDA-MB-231, 72 h; how it was run: as §4
Bacillus cereus [10] = assay: Antibacterial activity against Bacillus cereus after 24 hrs by broth macrodilution method; format: functional
How it was run: (§5)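 Bacteria pre-grown 24 h on nutritive agar (tryptone soy agar for E. faecalis, L. inocua) at 37 °C (30 °C for E. faecalis, L. inocua, B. cereus). MIC and MBC determined by macro-dilution broth method; MBC = lowest concentration killing 99.99% of inoculum. Compounds in DMSO, max 2.13% solvent in cultures. Triplicate.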

Staphylococcus aureus [11] = assay: Antibacterial activity against Staphylococcus aureus ATCC 25923 after 24 hrs by broth macrodilution method; format: functional; conditions: ATCC 25923, 24 h; how it was run: as §5
Candida tropicalis [12] = assay: Antifungal activity against Candida tropicalis DSM 1346 at 50 ug after 24 hrs by agar diffusion method; format: functional; conditions: DSM 1346, 24 h, read-out: IZ; how it was run: as §3
Bacillus cereus [13] = assay: Antibacterial activity against Bacillus cereus at 50 ug after 24 hrs by agar diffusion method; format: functional; conditions: read-out: IZ; how it was run: as §2
Nakaseomyces glabratus [14] = assay: Antifungal activity against Candida glabrata DSM6425 at 50 ug after 24 hrs by agar diffusion method; format: functional; conditions: DSM6425, 24 h, read-out: IZ; how it was run: as §3
Escherichia coli [15] = assay: Antibacterial activity against Escherichia coli ATCC 25922 at 50 ug after 24 hrs by agar diffusion method; format: functional; conditions: ATCC 25922, 24 h, read-out: IZ; how it was run: as §2
Listeria innocua [16] = assay: Antibacterial activity against Listeria innocua at 50 ug after 24 hrs by agar diffusion method; format: functional; conditions: read-out: IZ; how it was run: as §2
MCF7 = assay: Antiproliferative activity against human MCF7 cells after 72 hrs by MTT assay; format: functional; conditions: MCF7, 72 h; how it was run: as §4
Listeria innocua [17] = assay: Antibacterial activity against Listeria innocua after 24 hrs by broth macrodilution method; format: functional; how it was run: as §5
Escherichia coli [18] = assay: Antibacterial activity against Escherichia coli ATCC 25922 after 24 hrs by broth macrodilution method; format: functional; conditions: ATCC 25922, 24 h; how it was run: as §5
Enterococcus faecalis [19] = assay: Antibacterial activity against Enterococcus faecalis CIP 103214 after 24 hrs by broth macrodilution method; format: functional; conditions: CIP 103214, 24 h; how it was run: as §5
Enterococcus faecalis [20] = assay: Antibacterial activity against Enterococcus faecalis CIP 103214 at 50 ug after 24 hrs by agar diffusion method; format: functional; conditions: CIP 103214, 24 h, read-out: IZ; how it was run: as §2
Klebsiella pneumoniae = assay: Antibacterial activity against Klebsiella pneumoniae CIP 53153 at 50 ug after 24 hrs by agar diffusion method; format: functional, organism-based; how it was run: as §2
Candida albicans [21] = assay: Antifungal activity against Candida albicans ATCC 10231 at 50 ug after 24 hrs by agar diffusion method; format: functional; conditions: ATCC 10231, 24 h, read-out: IZ; how it was run: as §3

Compound | Ratio (Nakaseomyces glabratus [1]) | MFC (Candida tropicalis [2]) [µg/mL] | MIC (Candida tropicalis [2]) [µg/mL] | MFC (Nakaseomyces glabratus [3]) [µg/mL] | MIC (Nakaseomyces glabratus [3]) [µg/mL] | MFC (Candida albicans [4]) [µg/mL] | MIC (Candida albicans [4]) [µg/mL] | Ratio (Candida tropicalis [5]) | Ratio (Candida albicans [6]) | Activity (Pichia kudriavzevii) | GI50 (MDA-MB-231 [8]) [µM] | Activity (Pseudomonas aeruginosa) | inhibition at 10 µM (MDA-MB-231 [9]) [%] | MBC (Bacillus cereus [10]) [µg/mL] | MIC (Bacillus cereus [10]) [µg/mL] | MBC (Staphylococcus aureus [11]) [µg/mL] | MIC (Staphylococcus aureus [11]) [µg/mL] | zone of inhibition at 50 µg/disc (Candida tropicalis [12]) [mm] | zone of inhibition at 50 µg/disc (Bacillus cereus [13]) [mm] | zone of inhibition at 50 µg/disc (Nakaseomyces glabratus [14]) [mm] | further results
C[C@@H]1[C@H](O)[C@@H](C)/C=C/C=C/C=C/C=C/C=C/C=C/C=C/[C@H](O[C@@H]2O[C@H](C)[C@@H](O)[C@H](N)[C@@H]2O)C[C@@H]2O[C@](O)(C[C@@H](O)C[C@@H](O)[C@H](O)CC[C@@H](O)C[C@@H](O)CC(=O)O[C@H]1C)C[C@H](O)[C@H]2C(=O)O [AMPHOTERICIN B] | 2 | 2 (≈ 2.16 µM) | 1 (≈ 1.08 µM) | 2 (≈ 2.16 µM) | 2 (≈ 2.16 µM) | 0.5 (≈ 0.541 µM) | 0.25 (≈ 0.271 µM) | 2 | 2 | – | – | – | – | – | – | – | – | – | – | – | –
OC(Cn1cncn1)(Cn1cncn1)c1ccc(F)cc1F [FLUCONAZOLE] | >32 | > 128 | 4 (≈ 13.1 µM) | > 128 | 4 (≈ 13.1 µM) | > 128 | 2 (≈ 6.53 µM) | >32 | >64 | – | – | – | – | – | – | – | – | – | – | – | –
S=c1ssnc1-c1ccccn1 | 6 | 48 (≈ 226 µM) | 32 (≈ 151 µM) | 48 (≈ 226 µM) | 8 (≈ 37.7 µM) | > 48 | 32 (≈ 151 µM) | 1.5 | – | inactive | > 10 | inactive | 0 | > 48 | > 48 | > 48 | 48 (≈ 226 µM) | 9 | 9 | 9 | zone of inhibition at 50 µg/disc (Staphylococcus aureus [7]; Staphylococcus aureus, ATCC 25923, 24 h, read-out: IZ): 12 mm; zone of inhibition at 50 µg/disc (Escherichia coli [15]): 6 mm; zone of inhibition at 50 µg/disc (Listeria innocua [16]): 9 mm; GI50 (MCF7): > 10 µM; MBC (Listeria innocua [17]): > 48 µg/mL; MIC (Listeria innocua [17]): 16 µg/mL (≈ 75.4 µM); MBC (Escherichia coli [18]): > 48 µg/mL; MIC (Escherichia coli [18]): > 48 µg/mL; MBC (Enterococcus faecalis [19]): > 48 µg/mL; MIC (Enterococcus faecalis [19]): 48 µg/mL (≈ 226 µM); zone of inhibition at 50 µg/disc (Enterococcus faecalis [20]): > 12 mm; Activity (Klebsiella pneumoniae): inactive; zone of inhibition at 50 µg/disc (Candida albicans [21]): > 12 mm
CCOC(=O)c1nssc1=S | 1.5 | > 48 | 48 (≈ 232 µM) | 48 (≈ 232 µM) | 32 (≈ 154 µM) | > 48 | 48 (≈ 232 µM) | – | – | inactive | > 10 | inactive | 0 | > 48 | > 48 | > 48 | 48 (≈ 232 µM) | 6 | 9 | 6 | Activity (Staphylococcus aureus [7]): 12 mm; zone of inhibition at 50 µg/disc (Escherichia coli [15]): 9 mm; zone of inhibition at 50 µg/disc (Listeria innocua [16]): 6 mm; GI50 (MCF7): > 10 µM; MBC (Listeria innocua [17]): > 48 µg/mL; MIC (Listeria innocua [17]): 32 µg/mL (≈ 154 µM); MBC (Escherichia coli [18]): > 48 µg/mL; MIC (Escherichia coli [18]): > 48 µg/mL; MBC (Enterococcus faecalis [19]): > 48 µg/mL; MIC (Enterococcus faecalis [19]): > 48 µg/mL; zone of inhibition at 50 µg/disc (Enterococcus faecalis [20]): 9 mm; Activity (Klebsiella pneumoniae): inactive; zone of inhibition at 50 µg/disc (Candida albicans [21]): > 12 mm
